An excerpt weighted towards active compounds, which were near 4.7% of everything screened.
MC4R barr agon: human MC4R agonism via beta-arrestin; P32245; activation, % at 8.9 µM; U2OS MC4R beta-arrestin complementation, luminescence; percent of melanotan II response, DMSO zero; 0.98% of 360,000 active; AID 540308;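 active = activation above a per-plate cutoff, the mean activation of sample wells on that plate plus 3 SD, cut at about 8% in these data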
AHR act: activates the human aryl hydrocarbon receptor; P35869; activation, % at 5 µM; 2.5% of 320,000 active; AHR-responsive luciferase reporter cells, luminescence; in the data active = activation above about 47%;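 also: 0% = vehicle wells and 100% = reference agonist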
FXN GAA850 act: activators of GAA850 frataxin (FXN) promoter; HEK293 lucGAA850 FXN promoter luciferase reporter, 24 h; percent of 10 µM SAHA response; activation, % at 6 µM; 0.56% of 360,000 active;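 active = activation above the average of all compounds screened plus 3 SD, cutoff fixed separately per campaign, cut at about 7.5% in these data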;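 also: 0% = DMSO wells and 100% = 10 µM SAHA wells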
HTR2A ag: mouse HTR2A agonism via beta-arrestin recruitment | P35363 | AID 624169 | activation, % at 7.6 µM | CHO-K1 mHTR2A beta-arrestin complementation, luminescence; percent of 30 µM serotonin response | 0.66% of 360,000 active;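 active = activation above a run cutoff, the mean activation of all tested compounds plus 3 SD, cut at about 14% in these data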;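 also: 0% = plate median of compound wells and 100% = 30 µM serotonin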
MC4R antagonist: blocks human MC4R cAMP signaling; MC4R-expressing cells, MTII-stimulated cAMP, LANCE TR-FRET; P32245; 0.48% of 360,000 active; inhibition, % at 6.5 µM;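 active = inhibition above its plate's cutoff, the mean of tested wells on that plate plus 3 SD, cut at about 29% in these data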;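 also: 0% = Melanotan II alone and 100% = Melanotan II plus saturating MCL0020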
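Assay system: U2OS-MC4R stable cell line; Also added: Melanotan II; Technique: Eu-cAMP/anti-cAMP TR-FRET, emission 671 nm; Times: 30-min compound, 1-h challenge, 1-h detection, room temperature.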
MOR ag counter: counter-screen for mouse HTR2A agonists: human mu opioid receptor agonists; shares compounds with HTR2A ag; U2OS OPRM1 beta-arrestin PathHunter, luminescence; DMSO 0%, DAMGO 9.3 µM 100%; activation, % at 9.3 µM; 5.3% of 2,300 active; AID 624380;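 active = mean activation above the mean of DMSO-only wells plus 3 SD, cut at about 0.5% in these data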
Target sequence (P35372 whole entry, looked up): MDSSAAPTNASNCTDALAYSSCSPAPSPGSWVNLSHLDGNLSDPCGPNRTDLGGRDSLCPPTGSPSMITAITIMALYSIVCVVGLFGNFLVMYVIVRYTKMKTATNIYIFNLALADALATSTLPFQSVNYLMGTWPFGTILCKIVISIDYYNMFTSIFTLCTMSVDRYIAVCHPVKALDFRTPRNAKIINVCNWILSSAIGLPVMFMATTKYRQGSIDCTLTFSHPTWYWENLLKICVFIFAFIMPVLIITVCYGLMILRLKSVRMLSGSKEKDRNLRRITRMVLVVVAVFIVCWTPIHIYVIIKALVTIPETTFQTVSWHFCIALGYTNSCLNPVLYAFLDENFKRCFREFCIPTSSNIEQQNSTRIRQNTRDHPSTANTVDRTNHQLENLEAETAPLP
HTR2A ag conf: mouse HTR2A agonism confirmed; shares compounds with HTR2A ag; CHO-K1 PathHunter beta-arrestin recruitment, luminescence; DMSO 0%, 30 µM serotonin 100%; activation, % at 7.6 µM; 19% of 2,300 active; AID 624381;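 active = mean activation across triplicates above the hit threshold derived in the original primary screen, cut at about 15% in these data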
The depositor's hits bear a star; · = not tested or not shown.

SMILES	MC4R barr agon	AHR act	FXN GAA850 act	HTR2A ag	MC4R antagonist	MOR ag counter	HTR2A ag conf
COc1ccc(CN2CCN(c3ncccn3)CC2)c(OC)c1	2	1	0	39*	5	0	99*
CN(Cc1ccccc1)C(=O)Nc1c(Cl)cccc1Cl	·	·	·	10	·	·	·
O=C(Nc1ccccc1)N1CC=C(c2ccccc2)CC1	·	-6	·	·	·	·	·
COc1ccc(CN(C(=O)/C=C/C(=O)c2ccc(OC)cc2O)C(C(=O)NC2CCCCC2)c2ccncc2)cc1 (stereo not drawn)	0	2	0	-1	10	·	·
Cc1nc2c(-c3ccccc3)c(C)[nH]n2c(=O)c1Cc1ccccc1	-1	1	0	59*	10	-1	33*
CN(C(=O)Cn1cc([N+](=O)[O-])ccc1=O)C1CCCCC1	-1	-2	1	-11	-3	·	·
CCCn1c(N)cc(=O)n(CCC)c1=O	-4	0	-1	16*	10	-1	-5
CC(C)(C)CCN1CCC(CN2CCNC2=S)CC1	0	·	0	0	-3	·	·
Cn1c(-c2nonc2N)nc2ccccc21	2	-7	2	1	25	·	·
CCc1ccc(NC(=O)Cn2nnc(C(=O)NCCc3ccc(OC)c(OC)c3)c2N)cc1	-1	2	0	17*	0	0	2
O=C(c1cccnc1)N1CCN(S(=O)(=O)c2ccc(Cl)cc2)CC1	-1	0	0	15*	2	-1	-3
Cc1cccc(OCC(O)CN2CCN(c3ccccn3)CC2)c1C (stereo not drawn)	0	1	0	19*	13	-1	40*
CCN1CCN(C(=O)c2c(-c3ccccc3)noc2C)CC1	0	-1	1	17*	-2	0	1
Cc1ccccc1OCCOC(=O)c1cc(S(=O)(=O)N2CCCCC2)ccc1N1CCOCC1	1	-1	0	-14	13	·	·
CCNC(=O)C12CCC(C)(C(=O)O1)C2(C)C (stereo not drawn)	-2	1	-1	0	9	·	·
CCS(=O)(=O)Nc1ccc(-c2cc(-c3ccccc3)c3cc(C)ccc3n2)cc1	0	0	2	15*	4	0	4
Nc1ccc2oc(-c3ccccn3)nc2c1	0	0	4	7	-3	·	·
Cc1ccc(C(=O)N/C(=C/c2ccccc2)C(=O)NC(Cc2ccccc2)C(=O)O)cc1 (stereo not drawn)	-1	6	-1	16*	14	-1	42*
COc1ccccc1CNCC(O)(c1ccc(Cl)cc1)c1ccc(Cl)cc1	5	0	-5	22*	2	0	8
COc1ccc2c(C)cc(=O)oc2c1	1	·	-1	29*	8	-1	37*
CC1(C(=O)Nc2cccnc2)Cc2c(-c3ccc4c(c3)OCO4)ccnc2O1 (stereo not drawn)	2	·	0	3	2	·	·
Cc1nc(N2CCCC2)c2nnn(Cc3ccccc3Cl)c2n1	-2	5	2	18*	11	-1	-2
COc1ccc(C(O)c2nc(-c3cccc(O)c3)cs2)cc1 (stereo not drawn)	-1	·	0	17*	0	-1	-1
Cc1cc(C)c(C#N)c(OCC2CCCO2)n1 (stereo not drawn)	·	·	·	15*	·	-1	-1
Nc1nnc(-c2ccccc2[N+](=O)[O-])o1	-2	-2	0	26*	4	0	-5
SMILES	MC4R barr agon	AHR act	FXN GAA850 act	HTR2A ag	MC4R antagonist	MOR ag counter	HTR2A ag conf
CS(=O)(=O)c1ccc(Sc2nc3ccccc3s2)c([N+](=O)[O-])c1	-3	2	-17	1	16	·	·
O=C(CSc1nc(-c2cccs2)nc2ccccc12)NC1CCS(=O)(=O)C1 (stereo not drawn)	0	1	0	19*	17	0.5*	-2
CC1CC(C)CN(C(=O)c2ccc3nc[nH]c3c2)C1 (stereo not drawn)	-1	-2	4	16*	0	-1	-3
COc1cc(OC)cc(C(=O)NNC(=O)CN2C(=O)NC(C)(c3ccc(C)cc3)C2=O)c1 (stereo not drawn)	-1	0	0	-2	4	·	·
NC(=O)c1nc(C(=O)N2CCN(c3ccccc3)CC2)c2ccccc2n1	-1	11	2	18*	6	-1	-6
CCOc1ccc(CCNC(=O)c2cccc(-n3cnnn3)c2)cc1OCC	-1	2	3	1	4	·	·
CC(C)(C)S(=O)(=O)N1C[C@@H]2C(=CC[C@H]3C(=O)N(c4ccccc4)C(=O)[C@@H]23)[C@@H]1CCO	0	·	0	-4	0	·	·
COc1ccc(Cl)cc1Cn1c(C)c(C(=O)N(C)Cc2ccc(F)cc2)sc1=O	-1	·	-4	6	8	·	·
N#CN1CCC(NS(=O)(=O)c2ccc(C(F)(F)F)cc2)C1 (stereo not drawn)	1	-3	0	1	3	·	·
CC(C)(C)OC(=O)N1CCC[C@H]1C(=O)N1CCC[C@H]1C(=O)NCc1ccncc1	·	·	·	-1	·	·	·
Cc1cccc2nc(-c3cccc(NC(=O)c4ccc(Cl)cc4)c3)cn12	5	5	1	22*	-3	-1	-4
Cc1ccc(SCCc2ccc(C)nc2)cc1	3	-2	-1	-4	13	·	·
N#CCN1CCCC(C(N)=O)C1 (stereo not drawn)	2	1	0	19*	10	0	-4
COc1ccc(CCNC(=O)c2cccc(S(=O)(=O)N3CCOCC3)c2)cc1OC	-5	1	3	16*	-4	0	-1
CCOc1ccc(NC2c3ccccc3C(=O)N2Cc2ccco2)cc1 (stereo not drawn)	1	2	0	38*	3	0	-4
CC(=O)N1CCC(N2CCN(c3ccccc3F)CC2)CC1	-1	-3	1	26*	6	0	64*
O=C(NCc1cccnc1)c1cc(C2CCCCN2C(=O)c2ccccc2)on1 (stereo not drawn)	1	·	2	3	3	·	·
CCC1(CC)C(=O)NC(=S)N=C1N	-1	·	1	21*	-4	0	1
CCOC(=O)c1c(/N=C/c2ccc(OC)cc2O)sc2c1CCN(C)C2	2	0	2	1	-1	·	·
COc1ccc(-c2csc(Cc3nnc4n3CCCCC4)n2)cc1OC	-2	1	3	15*	-2	-1	0
